From BindingDB's records for doi:10.1021/jm0009538 (Paris-Sud University, 2000)

Molecular target: 5-hydroxytryptamine receptor 4 (Homo sapiens, UniProt Q13639)
Assay: Concentration required to produce half-maximal response against 5-hydroxytryptamine receptor in the presence of 10 nM compound in isolated human atrial myocytes
In short: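 Whole-cell patch clamp on enzymatically dissociated human atrial myocytes, room temperature (19–25 °C); Cs-based internal, pCa 8.5; I_Ca at 0 mV every 8 s, peak minus current at end of 400-ms pulse.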

Chain of 5-hydroxytryptamine receptor 4 (Q13639 whole entry): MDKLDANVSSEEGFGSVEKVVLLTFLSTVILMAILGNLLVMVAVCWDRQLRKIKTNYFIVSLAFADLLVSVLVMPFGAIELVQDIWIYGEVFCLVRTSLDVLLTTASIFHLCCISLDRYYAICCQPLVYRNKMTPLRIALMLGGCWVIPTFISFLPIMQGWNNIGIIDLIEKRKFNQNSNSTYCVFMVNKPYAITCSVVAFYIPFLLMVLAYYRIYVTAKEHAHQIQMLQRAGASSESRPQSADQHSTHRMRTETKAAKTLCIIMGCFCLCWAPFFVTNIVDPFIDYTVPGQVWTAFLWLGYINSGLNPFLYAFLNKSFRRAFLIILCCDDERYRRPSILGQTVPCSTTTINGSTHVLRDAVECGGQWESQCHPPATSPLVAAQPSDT

EC50: 66 nM
SMILES: COc1cc(N)c(Cl)cc1C(=O)OCCN1CCN(c2ncccn2)CC1 [4-Amino-5-chloro-2-methoxy-benzoic acid 2-(4-pyrimidin-2-yl-piperazin-1-yl)-ethyl ester]
